# Measured values: ChEMBL document CHEMBL1255409, “In vitro activity of ceftaroline against 623 diverse strains of anaerobic bacteria” (2010)
# Assays:
# Bacteroides caccae = experiment: Antimicrobial activity against Bacteroides caccae under anaerobic conditions after 44 hrs by CLSI-M11-47 protocol based agar dilution method; type: functional
# Summary of the method: (§1)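 Reference agar dilution per CLSI M11-A7 with plates made on test day. Clinical isolates were stored at −70°C in 20% skim milk, subcultured twice, and 48-h cell paste was suspended in brucella broth to 0.5 McFarland. About 10^5 CFU/spot was applied with a Steers replicator. Plates were incubated 44 h at 37°C anaerobically. MIC was the lowest concentration giving complete inhibition or marked growth reduction versus the drug-free control.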
# Parabacteroides merdae = experiment: Antimicrobial activity against Bacteroides merdae under anaerobic conditions after 44 hrs by CLSI-M11-47 protocol based agar dilution method; type: functional; summary of the method: as §1
# Bacteroides ovatus = experiment: Antimicrobial activity against Bacteroides ovatus under anaerobic conditions after 44 hrs by CLSI-M11-47 protocol based agar dilution method; type: functional; summary of the method: as §1
# Bacteroides uniformis = experiment: Antimicrobial activity against Bacteroides uniformis under anaerobic conditions after 44 hrs by CLSI-M11-47 protocol based agar dilution method; type: functional; summary of the method: as §1
# [1] = tested on: Prevotella melaninogenica; experiment: Antimicrobial activity against Prevotella melaninogenica under anaerobic conditions after 44 hrs by CLSI-M11-47 protocol based agar dilution method; type: functional
# Summary of the method: (§2)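 Clinical isolates were stored at −70°C in 20% skim milk and identified phenotypically or by partial 16S rRNA sequencing. Each strain was subcultured twice from frozen stock. Cell paste from 48-h cultures was suspended in brucella broth to a 0.5 McFarland standard. About 10^5 CFU per spot were applied by Steers replicator to agar dilution plates prepared on the day of testing. Plates were incubated 44 h at 37°C in an anaerobic chamber. MIC was taken as the lowest concentration giving complete inhibition or marked reduction of growth versus the drug-free control.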
# Prevotella corporis = experiment: Antimicrobial activity against Prevotella corporis under anaerobic conditions after 44 hrs by CLSI-M11-47 protocol based agar dilution method; type: functional; summary of the method: as §2
# Prevotella nanceiensis = experiment: Antimicrobial activity against Prevotella nanceiensis under anaerobic conditions after 44 hrs by CLSI-M11-47 protocol based agar dilution method; type: functional; details: Hoylesella nanceiensis; summary of the method: as §2
# Prevotella oris = experiment: Antimicrobial activity against Prevotella oris under anaerobic conditions after 44 hrs by CLSI-M11-47 protocol based agar dilution method; type: functional; details: Segatella oris; summary of the method: as §2
# [2] = tested on: Porphyromonas asaccharolytica; experiment: Antimicrobial activity against Porphyromonas asaccharolyticus under anaerobic conditions after 44 hrs by CLSI-M11-47 protocol based agar dilution method; type: functional; summary of the method: as §2
# Porphyromonas somerae = experiment: Antimicrobial activity against Porphyromonas somerae under anaerobic conditions after 44 hrs by CLSI-M11-47 protocol based agar dilution method; type: functional; summary of the method: as §2
# [3] = tested on: Fusobacterium necrophorum; experiment: Antimicrobial activity against Fusobacterium necrophorum under anaerobic conditions after 44 hrs by CLSI-M11-47 protocol based agar dilution method; type: functional; summary of the method: as §1
# Finegoldia magna = experiment: Antimicrobial activity against Finegoldia magna under anaerobic conditions after 44 hrs by CLSI-M11-47 protocol based agar dilution method; type: functional; summary of the method: as §1
# [4] = tested on: Peptoniphilus asaccharolyticus; experiment: Antimicrobial activity against Peptoniphilus asaccharolyticus under anaerobic conditions after 44 hrs by CLSI-M11-47 protocol based agar dilution method; type: functional; summary of the method: as §2
# [5] = tested on: Anaerococcus lactolyticus; experiment: Antimicrobial activity against Anaerococcus lactolyticus under anaerobic conditions after 44 hrs by CLSI-M11-47 protocol based agar dilution method; type: functional; summary of the method: as §1
# Anaerococcus octavius = experiment: Antimicrobial activity against Anaerococcus octavius under anaerobic conditions after 44 hrs by CLSI-M11-47 protocol based agar dilution method; type: functional; summary of the method: as §1
# Anaerococcus vaginalis = experiment: Antimicrobial activity against Anaerococcus vaginalis under anaerobic conditions after 44 hrs by CLSI-M11-47 protocol based agar dilution method; type: functional; summary of the method: as §1
# Anaerococcus = experiment: Antimicrobial activity against Anaerococcus sp. under anaerobic conditions after 44 hrs by CLSI-M11-47 protocol based agar dilution method; type: functional; summary of the method: as §1
# Gemella morbillorum = experiment: Antimicrobial activity against Gemella morbillorum under anaerobic conditions after 44 hrs by CLSI-M11-47 protocol based agar dilution method; type: functional; summary of the method: as §2
# Actinomyces israelii = experiment: Antimicrobial activity against Actinomyces israelii under anaerobic conditions after 44 hrs by CLSI-M11-47 protocol based agar dilution method; type: functional; summary of the method: as §1
# [6] = tested on: Actinomyces neuii subsp. anitratus; experiment: Antimicrobial activity against Actinomyces neuii subsp. anitratus under anaerobic conditions after 44 hrs by CLSI-M11-47 protocol based agar dilution method; type: functional, Winkia neuii subsp. anitrata; details: Winkia neuii; summary of the method: as §1
# Cutibacterium acnes = experiment: Antimicrobial activity against Propionibacterium acnes under anaerobic conditions after 44 hrs by CLSI-M11-47 protocol based agar dilution method; type: functional; summary of the method: as §2
# Collinsella aerofaciens = experiment: Antimicrobial activity against Colinsella aerofaciens under anaerobic conditions after 44 hrs by CLSI-M11-47 protocol based agar dilution method; type: functional; summary of the method: as §1
# Slackia exigua = experiment: Antimicrobial activity against Slackia exigua under anaerobic conditions after 44 hrs by CLSI-M11-47 protocol based agar dilution method; type: functional; summary of the method: as §2
# [7] = tested on: Enterocloster clostridioformis; experiment: Antimicrobial activity against Clostridium clostridioforme under anaerobic conditions after 44 hrs by CLSI-M11-47 protocol based agar dilution method; type: functional; summary of the method: as §1
# Clostridium aldenense = experiment: Antimicrobial activity against Clostridium aldenense under anaerobic conditions after 44 hrs by CLSI-M11-47 protocol based agar dilution method; type: functional; details: Enterocloster aldenensis; summary of the method: as §1
# Clostridium citroniae = experiment: Antimicrobial activity against Clostridium citroniae under anaerobic conditions after 44 hrs by CLSI-M11-47 protocol based agar dilution method; type: functional; details: Enterocloster citroniae; summary of the method: as §1
# Clostridium hathewayi = experiment: Antimicrobial activity against Clostridium hathewayi under anaerobic conditions after 44 hrs by CLSI-M11-47 protocol based agar dilution method; type: functional; details: Hungatella hathewayi; summary of the method: as §1
# [8] = tested on: Paraclostridium bifermentans; experiment: Antimicrobial activity against Clostridium bifermentans under anaerobic conditions after 44 hrs by CLSI-M11-47 protocol based agar dilution method; type: functional; summary of the method: as §1
# Clostridium butyricum = experiment: Antimicrobial activity against Clostridium butyricum under anaerobic conditions after 44 hrs by CLSI-M11-47 protocol based agar dilution method; type: functional
# Clostridium hylemonae = experiment: Antimicrobial activity against Clostridium hylemonae under anaerobic conditions after 44 hrs by CLSI-M11-47 protocol based agar dilution method; type: functional; summary of the method: as §1
# [9] = tested on: Clostridium paraputrificum; experiment: Antimicrobial activity against Clostridium paraputrificum under anaerobic conditions after 44 hrs by CLSI-M11-47 protocol based agar dilution method; type: functional; summary of the method: as §1
# Clostridium subterminale = experiment: Antimicrobial activity against Clostridium subterminale under anaerobic conditions after 44 hrs by CLSI-M11-47 protocol based agar dilution method; type: functional; summary of the method: as §1
smiles,measurement,setting,value
CCC[C@@H]1C[C@@H](C(=O)N[C@@H]([C@H]2O[C@H](SC)[C@H](O)[C@@H](O)[C@H]2O)[C@H](C)Cl)N(C)C1 [CLINDAMYCIN],MIC50,Bacteroides caccae,4 µg/mL
same,MIC90,Bacteroides caccae,> 128 µg/mL
same,MIC50,Parabacteroides merdae,4 µg/mL
same,MIC90,Parabacteroides merdae,> 128 µg/mL
same,MIC50,Bacteroides ovatus,4 µg/mL
same,MIC90,Bacteroides ovatus,> 128 µg/mL
same,MIC50,Bacteroides uniformis,4 µg/mL
same,MIC90,Bacteroides uniformis,> 128 µg/mL
same,MIC50,[1],≤ 0.03 µg/mL
same,MIC90,[1],> 128 µg/mL
same,MIC50,Prevotella corporis,≤ 0.03 µg/mL
same,MIC90,Prevotella corporis,128 µg/mL
same,MIC50,Prevotella nanceiensis,≤ 0.03 µg/mL
same,MIC90,Prevotella nanceiensis,128 µg/mL
same,MIC50,Prevotella oris,≤ 0.03 µg/mL
same,MIC90,Prevotella oris,128 µg/mL
same,MIC50,[2],≤ 0.03 µg/mL
same,MIC90,[2],> 128 µg/mL
same,MIC50,Porphyromonas somerae,≤ 0.03 µg/mL
same,MIC90,Porphyromonas somerae,> 128 µg/mL
same,MIC50,[3],≤ 0.03 µg/mL
same,MIC90,[3],0.06 µg/mL
same,MIC50,Finegoldia magna,2 µg/mL
same,MIC90,Finegoldia magna,> 128 µg/mL
same,MIC50,[4],0.125 µg/mL
same,MIC90,[4],> 128 µg/mL
same,MIC50,[5],0.125 µg/mL
same,MIC90,[5],64 µg/mL
same,MIC50,Anaerococcus octavius,0.125 µg/mL
same,MIC90,Anaerococcus octavius,64 µg/mL
same,MIC50,Anaerococcus vaginalis,0.125 µg/mL
same,MIC90,Anaerococcus vaginalis,64 µg/mL
same,MIC50,Anaerococcus,0.125 µg/mL
same,MIC90,Anaerococcus,64 µg/mL
same,MIC50,Gemella morbillorum,0.125 µg/mL
same,MIC90,Gemella morbillorum,64 µg/mL
same,MIC50,Actinomyces israelii,0.06 µg/mL
same,MIC90,Actinomyces israelii,128 µg/mL
same,MIC50,[6],0.06 µg/mL
same,MIC90,[6],128 µg/mL
same,MIC50,Cutibacterium acnes,0.125 µg/mL
same,MIC90,Cutibacterium acnes,0.125 µg/mL
same,MIC50,Collinsella aerofaciens,0.06 µg/mL
same,MIC90,Collinsella aerofaciens,2 µg/mL
same,MIC50,Slackia exigua,0.06 µg/mL
same,MIC90,Slackia exigua,2 µg/mL
same,MIC50,[7],0.5 µg/mL
same,MIC90,[7],2 µg/mL
same,MIC50,Clostridium aldenense,0.5 µg/mL
same,MIC90,Clostridium aldenense,2 µg/mL
same,MIC50,Clostridium citroniae,0.5 µg/mL
same,MIC90,Clostridium citroniae,2 µg/mL
same,MIC50,Clostridium hathewayi,0.5 µg/mL
same,MIC90,Clostridium hathewayi,2 µg/mL
same,MIC50,[8],2 µg/mL
same,MIC90,[8],128 µg/mL
same,MIC50,Clostridium butyricum,2 µg/mL
same,MIC90,Clostridium butyricum,128 µg/mL
same,MIC50,Clostridium hylemonae,2 µg/mL
same,MIC90,Clostridium hylemonae,128 µg/mL
same,MIC50,[9],2 µg/mL
same,MIC90,[9],128 µg/mL
same,MIC50,Clostridium subterminale,2 µg/mL
same,MIC90,Clostridium subterminale,128 µg/mL
Cc1ncc([N+](=O)[O-])n1CCO [METRONIDAZOLE],MIC50,Bacteroides caccae,1 µg/mL
same,MIC90,Bacteroides caccae,2 µg/mL
same,MIC50,Parabacteroides merdae,1 µg/mL
same,MIC90,Parabacteroides merdae,2 µg/mL
same,MIC50,Bacteroides ovatus,1 µg/mL
same,MIC90,Bacteroides ovatus,2 µg/mL
same,MIC50,Bacteroides uniformis,1 µg/mL
same,MIC90,Bacteroides uniformis,2 µg/mL
same,MIC50,[1],0.5 µg/mL
same,MIC90,[1],1 µg/mL
same,MIC50,Prevotella corporis,0.5 µg/mL
same,MIC90,Prevotella corporis,2 µg/mL
same,MIC50,Prevotella nanceiensis,0.5 µg/mL
same,MIC90,Prevotella nanceiensis,2 µg/mL
same,MIC50,Prevotella oris,0.5 µg/mL
same,MIC90,Prevotella oris,2 µg/mL
same,MIC50,[2],0.06 µg/mL
same,MIC90,[2],0.125 µg/mL
same,MIC50,Porphyromonas somerae,0.5 µg/mL
same,MIC90,Porphyromonas somerae,0.5 µg/mL
same,MIC50,[3],0.125 µg/mL
same,MIC90,[3],0.25 µg/mL
same,MIC50,Finegoldia magna,0.5 µg/mL
same,MIC90,Finegoldia magna,1 µg/mL
same,MIC50,[4],1 µg/mL
same,MIC90,[4],1 µg/mL
same,MIC50,[5],1 µg/mL
same,MIC90,[5],4 µg/mL
same,MIC50,Anaerococcus octavius,1 µg/mL
same,MIC90,Anaerococcus octavius,4 µg/mL
same,MIC50,Anaerococcus vaginalis,1 µg/mL
same,MIC90,Anaerococcus vaginalis,4 µg/mL
same,MIC50,Anaerococcus,1 µg/mL
same,MIC90,Anaerococcus,4 µg/mL
same,MIC50,Gemella morbillorum,1 µg/mL
same,MIC90,Gemella morbillorum,4 µg/mL
same,MIC50,Actinomyces israelii,> 32 µg/mL
same,MIC90,Actinomyces israelii,> 32 µg/mL
same,MIC50,[6],> 32 µg/mL
same,MIC90,[6],> 32 µg/mL
same,MIC50,Cutibacterium acnes,> 32 µg/mL
same,MIC90,Cutibacterium acnes,> 32 µg/mL
same,MIC50,Collinsella aerofaciens,0.5 µg/mL
same,MIC90,Collinsella aerofaciens,1 µg/mL
same,MIC50,Slackia exigua,0.5 µg/mL
same,MIC90,Slackia exigua,1 µg/mL
same,MIC50,[7],0.06 µg/mL
same,MIC90,[7],0.25 µg/mL
same,MIC50,Clostridium aldenense,0.06 µg/mL
same,MIC90,Clostridium aldenense,0.25 µg/mL
same,MIC50,Clostridium citroniae,0.06 µg/mL
same,MIC90,Clostridium citroniae,0.25 µg/mL
same,MIC50,Clostridium hathewayi,0.06 µg/mL
same,MIC90,Clostridium hathewayi,0.25 µg/mL
same,MIC50,[8],0.5 µg/mL
same,MIC90,[8],4 µg/mL
same,MIC50,Clostridium butyricum,0.5 µg/mL
same,MIC90,Clostridium butyricum,4 µg/mL
same,MIC50,Clostridium hylemonae,0.5 µg/mL
same,MIC90,Clostridium hylemonae,4 µg/mL
same,MIC50,[9],0.5 µg/mL
same,MIC90,[9],4 µg/mL
same,MIC50,Clostridium subterminale,0.5 µg/mL
same,MIC90,Clostridium subterminale,4 µg/mL
